# ARFGAP1 inhibitor: inhibitors of rat ARFGAP1 GAP activity, primary screen, biochemical, fluorescence polarization, GDP tracer; ADP-ribosylation factor GTPase-activating protein 1 (Rattus norvegicus), Q62848; Arfgap1-stimulated ARF1 GTP hydrolysis, GDP FP detection; inhibition, % at 16.5 µM; hit rate 0.26% among 360,000; AID 651572, 2012;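 active means inhibition above a per-plate limit, mean inhibition of low control wells plus 3 SD, cut at about 25% in these data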;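 further: 0% = DMSO wells with enzyme and 100% = wells lacking Arfgap1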
# Target sequence (Q62848 1-136 limits assumed): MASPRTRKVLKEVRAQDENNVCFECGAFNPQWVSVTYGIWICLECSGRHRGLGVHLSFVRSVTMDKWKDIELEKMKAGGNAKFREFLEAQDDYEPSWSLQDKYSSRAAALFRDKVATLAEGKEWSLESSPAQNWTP
#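 Replicates: Single well per compound | Assay system: Truncated rat Arfgap1 GAP domain | Control set: No-Arfgap1 wells (100%) versus DMSO full-reaction wells (0%) | Times: Enzyme reaction 120 min at 25 °C after 20 min preincubation | Reagent: Human ARF1(Δ1-17)-GTP substrate | Measured by: Tracer-displacement fluorescence polarization with EDTA stop, 620/688 nm | Measure: Percent inhibition of Arfgap1-stimulated GTP hydrolysis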
# Calb FLC: C. albicans growth inhibition with fluconazole, primary screen, CaCi-2 strain, Alamar Blue fluorescence; AID 1979, 2009; hit rate 0.57% among 300,000; C. albicans CaCi-2 + fluconazole, 48 h; growth inhibition, % (test concentration not listed);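 active means growth inhibition above about 58% in most replicates, limit read from the data, passing the limit was not always enough; inconclusive means exactly half the replicates above a set limit; inactive means most replicates below a set limit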;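 further: all wells also contain fluconazole at 8 µg/ml as a sub-toxic cotreatment; 0% = median of DMSO wells and 100% = median of geldanamycin control wells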
# PHOSPHO1 inh: PubChem AID 1565; recombinant PHOSPHO1, absorbance phosphatase assay; inhibition, % at 13.3 µM; hit rate 1.1% among 290,000; in the data active means inhibition above about 60%
# VIM-2 inh: VIM-2 metallo-beta-lactamase inhibitors, primary screen, biochemical, epi-absorbance readout, Pseudomonas aeruginosa enzyme; purified VIM-2, nitrocefin hydrolysis, epi-absorbance fluorescence; inhibition, % at 5.6 µM; hit rate 0.89% among 290,000;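 active means inhibition above the mean of all tested compounds plus 3 SD, cutoff set per screening run, cut at about 7.5% in these data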;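 further: red hydrolysis product quenches plate fluorescence so inhibitors raise well fluorescence; 0% = enzyme with DMSO and 100% = DMSO without enzyme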
# IMP-1 inhibitor: IMP-1 metallo-beta-lactamase inhibitors, primary screen, biochemical, epi-absorbance readout, Pseudomonas aeruginosa enzyme. AID 1556, 2009. metallo-beta-lactamase IMP-1 (Pseudomonas aeruginosa). inhibition, % at 5.6 µM. purified IMP-1, nitrocefin hydrolysis, epi-absorbance fluorescence. hit rate 0.45% among 290,000;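 active means inhibition above the mean plus 3 SD of all compounds in the same screening run, cut at about 4.5% in these data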;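 further: 0% = IMP-1 with DMSO and 100% = DMSO wells lacking enzyme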
#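 System: Purified IMP-1 | Read-out basis: Percent enzyme inhibition | Controls: IMP-1 with DMSO as 0%, enzyme-free DMSO as 100% | Replicates: One well per compound | Doses: 5.6 µM nominal single concentration | Detection: Epi-absorbance fluorescence, 480 nm excitation, 530 nm emission | Incubation: 25 °C, 15 min preincubation, 25 min reaction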
# ASAP1 GAP inh: inhibitors of human ASAP1 ArfGAP activity, primary screen, biochemical, fluorescence polarization. Arf-GAP with SH3 domain, ANK repeat and PH domain-containing protein 1 (Homo sapiens), …. ASAP1-stimulated ARF1 GTP hydrolysis, GDP FP detection. inhibition, % at 16.5 µM. hit rate 0.19% among 360,000; in the data active means inhibition above about 25%;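 further: 0% = vehicle with enzyme and substrate and 100% = no enzyme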
# Target sequence (Q9ULH1 325-724 limits assumed): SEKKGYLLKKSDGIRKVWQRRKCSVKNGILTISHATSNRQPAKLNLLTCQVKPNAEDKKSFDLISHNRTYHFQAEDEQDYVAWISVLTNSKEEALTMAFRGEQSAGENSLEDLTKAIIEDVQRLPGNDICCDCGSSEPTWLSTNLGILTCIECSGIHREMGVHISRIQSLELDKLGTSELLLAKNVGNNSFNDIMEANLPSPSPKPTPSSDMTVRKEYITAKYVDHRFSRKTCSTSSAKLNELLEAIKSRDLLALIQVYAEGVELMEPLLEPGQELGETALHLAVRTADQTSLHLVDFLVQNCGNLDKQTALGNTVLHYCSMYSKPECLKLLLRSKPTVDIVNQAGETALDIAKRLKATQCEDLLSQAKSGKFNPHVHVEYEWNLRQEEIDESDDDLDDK
# Numbers without * were called inactive; ? = inconclusive; nt = no result shown. Only some compounds are listed: those with a hit (about 2.6% of all), similar ones and a draw of the others.
SMILES,ARFGAP1 inhibitor,Calb FLC,PHOSPHO1 inh,VIM-2 inh,IMP-1 inhibitor,ASAP1 GAP inh
CCN(CC)c1ccc(/C=C(\C#N)c2ccccn2)cc1,nt,4.5,-4.4,-2.2,-2.8,nt
CC(O)c1nc2ccc(C(=O)O)cc2[nH]1 (stereo unspecified),10.0,0.1,23.6,1.2,8.7*,11.4
CC(=O)c1cc(C(=O)N2CCc3c([nH]c4ccccc34)C2C2CCCCC2)[nH]n1 (stereo unspecified),9.3,90.9*,41.1,-3.7,-1.4,2.1
N=c1c(C(=O)NCCN2CCOCC2)cc2c(=O)n3ccccc3nc2n1CCCN1CCOCC1,11.7,-19.5,27.0,5.8,-1.0,-5.7
CCCCCCCCN1C(=O)[C@@H](CC(=O)NCCC(C)C)C[C@@]2(C(=O)OC)C1=C[C@H](C1CCCC1)O[C@@H]2C,5.0,nt,nt,nt,nt,1.3
O=C(Nc1cccc(C(F)(F)F)c1)C(=O)N1CCCCC1,10.5,5.7,-6.4,-1.1,-0.4,2.9
CCCCCC1CCC(c2n[nH]c(=S)n2C)CC1 (stereo unspecified),-2.0,99.5*,-13.2,-3.0,-2.3,-11.2
C[C@H](CO)N1C[C@H](C)[C@H](CN(C)C(=O)NC2CCCCC2)OCc2cnnn2CCCC1=O,2.0,nt,nt,nt,nt,-12.6
Cc1cc(NCc2ccccn2)n2c(nc3ccccc32)c1C#N,11.6,18.3,-14.7,11.7*,-1.5,-6.3
CCOC(=O)CCC(=O)Nc1cc(S(=O)(=O)N2CCOCC2)ccc1N1CCCCC1,9.1,nt,nt,nt,nt,-13.9
CCN(Cc1ccccc1)C(=O)Nc1c(Cl)cccc1Cl,9.6,nt,nt,nt,nt,10.7
CCCNC(=O)c1cc2c(c(-c3cccc(-c4ccccc4F)c3)n1)[C@@H](CCO)N(C(=O)CC1CC1)C2,-6.6,nt,nt,nt,nt,-12.9
CCNc1ccc(Br)cc(C(=O)/C=C/c2ccc3c(c2)OCO3)c1=O,-3.9,-4.3,24.0,-0.5,3.3,16.8
CC(C)C[C@H]1CN([C@@H](Cc2ccccc2)CN2CCC[C@H]2CN2C(=O)C(=O)NC[C@@H]2Cc2ccccc2)C(=O)C(=O)N1CC1CCCCCC1,11.4,nt,nt,nt,nt,14.6
Cc1cc(N2CCN(C(=O)c3[nH]c(C(F)(F)F)nc3-c3ccccc3)CC2)c2ccccc2n1,-13.4,nt,nt,nt,nt,-5.4
O=C(N/N=C/c1cc2c3c(c1O)CCCN3CCC2)c1ccccc1O,16.7,108.1*,-2.2,-1.4,-1.3,7.8
COc1cc(/C=N/N2C(=O)CSC2=S)ccc1O,-3.4,19.3,52.7,-5.3,-2.1,4.8
CC(CCc1ccccc1)NC(=O)CN1CCN(Cc2ccccc2)C1=O (stereo unspecified),5.3,8.5,12.6,-2.4,-3.7,8.7
O=C(Cn1cnc([N+](=O)[O-])n1)NC1CC1,4.4,?,68.5*,-0.9,-1.3,-10.2
O=C(Nc1cc2c(oc1=O)CCCC2=O)c1cccc(Cl)c1,19.1,0.6,64.6*,-4.5,-1.4,-6.5
O=C(O)c1cccc(-c2ccc(/C=c3/sc4nc5ccccc5n4c3=O)o2)c1,-9.5,8.4,85.0*,-0.2,-1.1,7.0
S=C(N/N=C/c1ccc2ncccc2c1)Nc1ccccc1,14.6,87.8*,-46.5,0.7,-1.0,15.7
CCC(=O)Nc1ccc(C(=O)CSc2nnc(-c3ccccc3F)n2C2CC2)cc1,-0.5,-6.1,-6.4,1.6,5.5*,0.5
Cc1ccc(OCc2nnc(SCC(=O)C(C)(C)C)n2Cc2ccco2)cc1,3.1,-14.4,61.0*,-1.1,-2.7,0.9
CCOC(=O)c1c(=O)n(O)c2ccc(C)cc2[n+]1[O-],-12.5,-0.7,67.7*,-2.2,-2.0,7.5
SMILES,ARFGAP1 inhibitor,Calb FLC,PHOSPHO1 inh,VIM-2 inh,IMP-1 inhibitor,ASAP1 GAP inh
Cc1cc(C)n2cc(CSc3nnc(SCc4cn5c(C)cc(C)nc5n4)s3)nc2n1,nt,nt,19.1,-0.1,-1.6,nt
Cn1cc(/C=C2\SC(=S)N(N3CCOCC3)C2=O)c2ccccc21,5.2,6.7,-14.5,-1.6,4.8*,5.6
CC(C)N(C[C@@H]1CSCCS(=O)(=O)N1)C1CCCCC1,6.3,nt,nt,nt,nt,3.1
COc1cccc(C(=O)N[C@H](C(=O)N2CCC[C@H]2C(=O)NCCc2ccccc2Cl)c2ccccc2)c1,2.9,nt,nt,nt,nt,-1.1
OC(c1ccccc1)(c1ccccc1)C1CCN(CCCOc2ccc(-c3ccc(F)cc3F)cc2)CC1,20.8,nt,nt,nt,nt,12.8
COC(=O)c1ccc2[nH]c([C@H](C)O)c([C@H](C)O)c2c1,-3.1,-1.8,-131.4,4.9,4.7*,6.8
NC(=O)c1sc(=S)n2c1[nH]c(=O)c1sccc12,-2.7,14.2,16.8,8.2*,-1.4,-0.7
Cc1ccc2[nH]c(=O)c3cc(C(=O)NCCN4CCN(C)CC4)sc3c2c1,-11.6,0.6,2.1,11.8*,-0.4,9.4
CC1(C(=O)Nc2cnc3ccccc3c2)CCN1Cc1ccc(OC(F)(F)F)cc1 (stereo unspecified),-8.1,nt,nt,nt,nt,-21.8
COc1ccc(/C=N/NC(=O)c2nn(-c3ccc(Cl)cc3)c(=O)c3c(N)scc23)cc1,-4.4,34.9,99.7*,-4.4,-3.4,15.1
O=C(NNC1=C(C(=O)C(F)(F)F)CCC1)c1ccc(Cl)cc1,4.3,108.8*,9.9,-3.2,-1.5,-6.4
CC1CCC(NC(=O)CCNC(=O)c2ccccc2)CC1 (stereo unspecified),-1.5,106.9*,20.5,2.2,-0.6,5.8
COc1cccc(C(O)c2ncc(-c3cccc4ccccc34)[nH]2)c1 (stereo unspecified),3.0,nt,nt,nt,nt,4.4
CC(=O)OCC(C)n1[nH]c2ccccc2c1=O (stereo unspecified),11.4,nt,nt,nt,nt,3.0
COc1ccc(/C=C2\SC(=S)N(CCC(=O)NC3C=CS(=O)(=O)C3)C2=O)cc1 (stereo unspecified),-1.2,?,23.9,-3.6,11.7*,1.8
Cc1cc(=O)oc2cc(OCC(=O)NCCCN3CCOCC3)ccc12,-11.9,3.7,-21.8,3.0,-0.4,6.1
CSc1scc2c1-c1nc(SCC(=O)C(C)(C)C)ncc1CC2,1.2,-2.6,15.9,2.0,9.8*,-6.0
COC(=O)C1=C(C)N(Cc2cccc(C(F)(F)F)c2)C(=NCc2ccc(OC)cc2)NC1c1ccc(Cl)cc1 (stereo unspecified),-5.7,nt,nt,nt,nt,6.9
C[N+](C)(C)CCCN1C(=O)CCCC1=O,-0.3,2.9,9.4,-9.7,2.0,-1.2
Clc1ccc(SCc2cc(N3CCOCC3)nc(-c3ccccn3)n2)cc1,-11.9,0.6,43.1,1.3,-4.5,-9.8
CC(C)CCN1C(=O)c2ccc(C(=O)Nc3cc(C(=O)O)cc(C(=O)O)c3)cc2C1=O,-1.0,-5.0,39.0,-2.0,-0.5,-5.6
CCOc1cccc(-c2nnc3sc(-c4cc(OC)c(OC)c(OC)c4)nn23)c1,4.7,-1.8,-10.5,-1.5,-4.2,9.8
